High-throughput results deposited in PubChem BioAssay by Broad Institute.
Rtt109 HAT inh: inhibitors of Candida albicans Rtt109/Vps75 histone acetyltransferase; 0.16% of 330,000 active; inhibition, % at 34.9 µM; purified Rtt109/Vps75, ThioGlo CoA-SH fluorescence, 4 h;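 active means inhibition of at least 50% in every replicate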
Target sequence (Q5AAJ8 whole entry, looked up): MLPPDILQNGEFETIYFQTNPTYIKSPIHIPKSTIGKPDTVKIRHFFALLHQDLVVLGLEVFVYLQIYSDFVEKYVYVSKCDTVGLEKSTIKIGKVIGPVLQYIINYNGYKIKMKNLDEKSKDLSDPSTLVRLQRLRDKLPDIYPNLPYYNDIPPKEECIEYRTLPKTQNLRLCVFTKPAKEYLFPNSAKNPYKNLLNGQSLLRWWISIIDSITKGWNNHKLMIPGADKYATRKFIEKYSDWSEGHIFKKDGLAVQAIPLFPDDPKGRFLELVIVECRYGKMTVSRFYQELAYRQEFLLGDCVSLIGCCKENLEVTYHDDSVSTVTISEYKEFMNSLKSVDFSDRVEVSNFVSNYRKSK
DYRK1A inh: Dyrk1A (rat) kinase inhibition; ADP-Glo luminescence, NFATc1 peptide; inhibition, % at 12.5 µM; 0.43% of 310,000 active; AID 504441; in the data active means inhibition above about 50%
CAL PDZ FP-1: CAL PDZ (human) peptide binding inhibition. Q9HD26. purified CAL PDZ, TMR-peptide fluorescence polarization, 1 h. inhibition, % at 24.9 µM. 0.92% of 300,000 active. AID 602252;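 active means mean inhibition of at least 30% with at least half of replicates also reaching 30%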
CAL PDZ FP-2: blocks peptide binding to human CAL PDZ domain; Q9HD26; purified CAL PDZ, TMR-peptide fluorescence polarization, 1 h; inhibition, % at 20 µM; 0.02% of 330,000 active; AID 504414;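 active means highest replicate inhibition of at least 40%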
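Control set: unlabelled peptide and DMSO controls / Material: purified CerCALP PDZ construct / Timing: 1 h incubation at room temperature before polarization reading / Doses: 20 µM, one dose / Detection: fluorescence polarization (mP)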
ALR inh: human ALR oxidase inhibition via reduced H2O2; P55789; purified ALR, DTT oxidation, H2O2 HRP-luminol luminescence; inhibition, % (test concentration not listed); 3.8% of 290,000 active;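 active means mean replicate inhibition above about 79%, with every replicate also reaching it, limit read from the data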
Target sequence (P55789 whole entry, looked up): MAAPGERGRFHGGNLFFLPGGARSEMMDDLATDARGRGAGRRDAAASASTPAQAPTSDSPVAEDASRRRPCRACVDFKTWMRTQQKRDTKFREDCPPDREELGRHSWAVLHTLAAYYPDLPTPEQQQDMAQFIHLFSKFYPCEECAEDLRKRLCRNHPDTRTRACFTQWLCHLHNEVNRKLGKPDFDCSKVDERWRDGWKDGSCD
A number is an active result; – = inactive; ? = inconclusive; · = no result given. Only some compounds are listed: those with a hit (about 4.3% of all), similar ones and a draw of the others.

SMILES	Rtt109 HAT inh	DYRK1A inh	CAL PDZ FP-1	CAL PDZ FP-2	ALR inh
CC[n+]1ccccc1/C=C/c1ccc(N(C)C)cc1	–	–	–	–	·
Cc1nn(-c2cc(N3CCCCC3)ccc2N)c(=O)c2ccccc12	–	·	–	–	99
COc1cc(/C=N/Nc2ccc(Cl)c(C(=O)O)c2)ccc1OC(=O)c1ccccc1F	–	–	41.8	–	98.9
CC(O)CNc1cnccn1 (stereo not drawn)	·	–	–	–	–
CN1CCN(C(=O)CNC(=O)c2cccs2)CC1	–	–	·	–	–
N/C(=N\NS(=O)(=O)c1cc(C(F)(F)F)cc(C(F)(F)F)c1)c1ccccn1	–	–	–	–	85
O=C1CCC/C(=N/Nc2ccc(Cl)cc2)C1	–	–	·	–	–
CN1/C(=C/C=C(/C#N)C(N)=O)C(C)(C)c2ccccc21	–	–	–	–	92
CC1CCC(NC(=O)C2CCC(CNc3c(N4CCCCC4)c(=O)c3=O)CC2)CC1 (stereo not drawn)	–	–	–	–	·
O=Cc1ccc(O)cc1O	–	–	–	–	–
Oc1ccc(Br)cc1-c1cc(-c2ccccc2Cl)[nH]n1	–	–	–	–	–
Cc1ccc2c(c1)NC(=O)c1cccnc1N2	–	–	–	–	98
C=CCn1c(SCc2ccccc2F)nc2cc(C(=O)O)ccc2c1=O	–	–	–	–	98
CCCn1c(=N)n(CC(=O)OCC)c2ccccc21	–	–	–	–	–
CC(C)(C)OC(=O)NCCc1n[nH]c(=S)o1	·	·	·	·	–
O=C(C1=NN[C@@H]2C(=O)N(c3ccccc3C(F)(F)F)C(=O)[C@H]12)c1cnccn1	–	–	122.6	–	–
CN(C)c1ccc(/C=N/n2c(-c3ccccc3Br)n[nH]c2=S)cc1	–	–	–	–	96.3
COc1ccc(-c2cc(C(=O)NCC3CCCO3)c3cc(C(C)C)ccc3n2)cc1 (stereo not drawn)	–	–	–	–	·
CN(C)c1ccc(/C=C/c2cc[n+](C)cc2)cc1	–	–	–	–	99
O=C(CCC(=O)N1CCOc2ccc(Cl)cc21)NCCCN1CCN(Cc2ccccc2)CC1	–	–	·	–	–
C=C(C)CCC1(C)NC(=O)N(c2ccccc2)N1 (stereo not drawn)	–	–	·	–	–
COc1ccc(-c2[nH]ncc2CN2CCC(N3CCSCC3)CC2)cc1F	–	–	–	–	–
COc1cccc(N2CCN(C(=O)c3cccc(NC4=NC5CS(=O)(=O)CC5S4)c3)CC2)c1 (stereo not drawn)	–	–	–	–	100
O=C(NNC(=S)NC(=O)c1ccc(F)cc1)c1cccnc1	–	–	–	–	98
CCCc1cc(-c2ccc(O)c(OCC)c2)c(C#N)c(N)n1	–	–	–	–	–
SMILES	Rtt109 HAT inh	DYRK1A inh	CAL PDZ FP-1	CAL PDZ FP-2	ALR inh
O=C(N/N=C/c1ccc(OC2CSC2)cc1)c1ccccc1	–	–	–	–	–
CC(C)(C)NC(=O)Cn1c(Cl)nc2ccccc21	–	–	69	–	–
Cc1ccc2[nH]cc(CCNC(=O)c3cccnc3)c2c1	–	–	–	–	96
CCCCCN1C=CC=C/C1=C\C=C(C#N)C#N	·	·	·	·	99.0
COc1ccc(CNC(=O)C/C(C)=N/NC(=O)COc2ccccc2)cc1	–	–	–	–	·
Cc1ncc(CN2CCCC(C(=O)Nc3ccc(-n4ccnc4C)cc3)C2)cn1 (stereo not drawn)	–	–	–	–	–
CCOC(=O)c1ccc(S(=O)(=O)Nc2nc3cc(S(=O)(=O)NC4=NCCCCC4)ccc3s2)cc1	?	–	–	–	97.4
CC(C)[C@H](NC(=O)c1ccccc1)C(=O)OCC(=O)N1CCCc2ccccc21	·	–	–	–	–
CCOC(=O)c1sc2nc(C)nc(SCC(=O)N(C)C3CCS(=O)(=O)C3)c2c1C (stereo not drawn)	50	–	–	–	–
COc1ccc(N2CCN(C(=O)c3ccc(Br)o3)CC2)cc1	–	–	–	–	83.6
O=C(CC1Oc2ccccc2NC1=O)NCCc1ccccc1 (stereo not drawn)	–	–	–	–	85.9
NS(=O)(=O)c1ccc(NC(=O)COC(=O)c2cnc(Cl)c(Cl)c2)cc1	–	–	–	–	–
CCN(CC)C(=O)c1cccc(NC(=O)C2CCN(C(=O)c3cccs3)CC2)c1	–	–	–	–	–
C/C(=N\Nc1ccc([N+](=O)[O-])cc1)c1ccc(O)cc1	–	–	–	–	99.4
O=c1cc(-c2ccccc2)[nH]c2[nH]n(-c3ccccc3)c(=O)c12	–	–	·	–	98.9
CCc1cccc(NC(=O)CCNS(=O)(=O)c2ccc3[nH]c(=O)oc3c2)c1	–	–	40.1	–	–
CCCCCC(=O)C(=O)c1ccc(O)cc1O	–	–	–	–	–
CC(C)(C)NC(=O)Cn1c(SCC(=O)NC2CCCC2)nc2ccccc21	–	–	–	–	–
O=C(NCc1csc(-c2cccs2)n1)C1CCCCC1	–	·	32.6	–	–
COc1ccccc1NC(=O)Nc1cc(NC(=O)Nc2ccccc2OC)c(C)nc1C	–	–	–	–	–
COCCNC(=O)CSc1nc(N)c(NC(=O)c2ccccc2F)c(=O)[nH]1	–	–	–	–	–
O=C(O)c1cc(N/N=C/c2ccc3c(c2)OCCO3)ccc1Cl	–	–	–	–	93.1
CC(C)c1ccc(O)c(NC(=S)NC(=O)CCc2ccccc2)c1	–	–	–	–	–
COc1ccc(CNC(=O)c2ccc(Cl)c(S(=O)(=O)N3CCOCC3)c2)cc1OC	–	·	–	–	–
CCN1/C(=C\c2ccc3cc(C)ccc3[n+]2CC)Sc2cc(C)c(C)cc21	?	–	–	–	·
SMILES	Rtt109 HAT inh	DYRK1A inh	CAL PDZ FP-1	CAL PDZ FP-2	ALR inh
O=C(O)C12C[C@H]3C[C@@H](C1)CC(n1ncc(N4CCN(c5ccccc5)CC4)c(Cl)c1=O)(C3)C2	–	–	–	–	98
CSC(=S)NCc1cccnc1	–	–	–	–	–
Cc1ccccc1N1C(S)=C(C#N)C(=O)NC12CCCCC2	85.6	–	–	–	·
Cc1ccc2c3c([nH]c2c1)C(=O)CC(C)(C)S3	–	–	–	–	98.1
COc1ccc(N2CCN(C(=O)Cc3ccc(OC)c(OC)c3)CC2)cc1	–	–	–	–	88
Cc1c(N=Nc2c(-c3ccc([N+](=O)[O-])cc3)[nH]n(C(N)=S)c2=O)cccc1[N+](=O)[O-]	–	–	–	–	·
Cc1ccc(N2CCN(S(=O)(=O)c3ccc4c(c3)NC(=O)C(C)C(=O)N4)CC2C)cc1 (stereo not drawn)	–	–	·	–	97
O=C(CNC(=O)c1ccccc1)N=Nc1c(O)[nH]c2ccc(Br)cc12	–	–	–	–	–
